From ChEMBL document CHEMBL2203151, “Cytotoxic alkaloids from the whole plants of Zephyranthes candida” (J Nat Prod, 2012)

Test system: HL-60
Assay: Cytotoxicity against human HL60 cells after 48 hrs by MTT assay
Type: functional, cell-based
Details: HL-60, 48 h

SMILES	IC50 [µM]
c1ccc2c(c1)ncc1cc3c(cc12)OCO3 [TRISPHAERIDINE]	> 10
CCOC(=O)CCCn1c(=O)c2cc3c(cc2c2ccccc21)OCO3	> 10
CO[C@@H]1C=C[C@@]23c4cc5c(cc4CO[C@]2(O)CN(C)[C@H]3C1)OCO5 [TAZETTINE]	> 10
C/C=C/C=C/C(=O)N1C[C@H](C)NC[C@H]1C [NIGRAGILLIN]	> 10
CCOC(=O)CCn1c(=O)c2cc3c(cc2c2ccccc21)OCO3	> 10
CN1Cc2cc3c(cc2-c2ccccc21)OCO3	> 10
CO[C@H]1C=C[C@@]23c4cc5c(cc4CN(C)[C@@H]2C(=O)N(C)[C@H]3C1)OCO5 (relative stereo)	> 10
Cn1c(=O)c2cc3c(cc2c2ccccc21)OCO3	> 10
CO[C@@H]1C=C[C@@]23c4cc5c(cc4CN(C[C@@H]2O)[C@H]3C1)OCO5 [(+)-HAEMANTHAMINE]	1.4
COc1cc2c(c(OC)c1OC)[C@@H](OC)O[C@@H]1CC=C3CCN(C)[C@H]3[C@H]21	> 10
CO[C@@H]1C=C[C@@]23c4cc5c(cc4C(O)[N+](C)(C[C@@H]2O)[C@H]3C1)OCO5.[Cl-] (mixture of isomers)	0.91
O=c1c2cc3c(cc2c2ccccc2n1CCc1ccccc1)OCO3	0.81
O[C@H]1[C@H]2c3cc4c(cc3CN3CCC(=C[C@@H]1O)[C@H]23)OCO4 [LYCORINE]	1.6
CO[C@@H]1C=C[C@@]23c4cc5c(cc4C(=O)O[C@H]2CN(C)[C@H]3C1)OCO5	> 10
CC(C)CCn1c(=O)c2cc3c(cc2c2ccccc21)OCO3	> 10

Test system: not listed separately
Assay: Selectivity index, ratio of IC50 for human BEAS2B cells to IC50 for human HL60 cells
Type: functional
Details: not given

SMILES	Ratio IC50
CO[C@@H]1C=C[C@@]23c4cc5c(cc4C(O)[N+](C)(C[C@@H]2O)[C@H]3C1)OCO5.[Cl-] (mixture of isomers)	4.1
O=c1c2cc3c(cc2c2ccccc2n1CCc1ccccc1)OCO3	9

Test system: HepG2
Assay: Selectivity index, ratio of IC50 for human BEAS2B cells to IC50 for human HepG2 cells
Type: functional
Details: not given

SMILES	Ratio IC50
CO[C@@H]1C=C[C@@]23c4cc5c(cc4C(O)[N+](C)(C[C@@H]2O)[C@H]3C1)OCO5.[Cl-] (mixture of isomers)	2.5
O=c1c2cc3c(cc2c2ccccc2n1CCc1ccccc1)OCO3	5.2

Test system: not listed separately
Assay: Cytotoxicity against human BEAS2B cells after 48 hrs by MTT assay
Type: cell-based
Details: BEAS-2B
In short: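 Beas-2B immortalized, non-cancerous bronchial epithelial cells grown in RPMI-1640 or DMEM with 10% FBS, 5% CO2, 37°C. Cells were seeded and allowed to adhere 12 h before compound addition, then exposed for 48 h. DMSO negative and cisplatin positive controls were included. Viability was measured by MTT absorbance at 595 nm, and IC50 was calculated by the Reed–Muench method.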

SMILES	IC50 [µM]
CCOC(=O)CCCn1c(=O)c2cc3c(cc2c2ccccc21)OCO3	36
CCOC(=O)CCn1c(=O)c2cc3c(cc2c2ccccc21)OCO3	> 40
CO[C@@H]1C=C[C@@]23c4cc5c(cc4C(O)[N+](C)(C[C@@H]2O)[C@H]3C1)OCO5.[Cl-] (mixture of isomers)	3.7
O=c1c2cc3c(cc2c2ccccc2n1CCc1ccccc1)OCO3	7.3
O[C@H]1[C@H]2c3cc4c(cc3CN3CCC(=C[C@@H]1O)[C@H]23)OCO4 [LYCORINE]	4.9

Test system: K562
Assay: Cytotoxicity against human K562 cells after 48 hrs by MTT assay
Type: functional, cell-based
Details: K562, 48 h

SMILES	IC50 [µM]
c1ccc2c(c1)ncc1cc3c(cc12)OCO3 [TRISPHAERIDINE]	> 10
CCOC(=O)CCCn1c(=O)c2cc3c(cc2c2ccccc21)OCO3	> 10
CO[C@@H]1C=C[C@@]23c4cc5c(cc4CO[C@]2(O)CN(C)[C@H]3C1)OCO5 [TAZETTINE]	> 10
C/C=C/C=C/C(=O)N1C[C@H](C)NC[C@H]1C [NIGRAGILLIN]	> 10
CCOC(=O)CCn1c(=O)c2cc3c(cc2c2ccccc21)OCO3	> 10
CN1Cc2cc3c(cc2-c2ccccc21)OCO3	> 10
CO[C@H]1C=C[C@@]23c4cc5c(cc4CN(C)[C@@H]2C(=O)N(C)[C@H]3C1)OCO5 (relative stereo)	> 10
Cn1c(=O)c2cc3c(cc2c2ccccc21)OCO3	> 10
CO[C@@H]1C=C[C@@]23c4cc5c(cc4CN(C[C@@H]2O)[C@H]3C1)OCO5 [(+)-HAEMANTHAMINE]	2.5
COc1cc2c(c(OC)c1OC)[C@@H](OC)O[C@@H]1CC=C3CCN(C)[C@H]3[C@H]21	> 10
CO[C@@H]1C=C[C@@]23c4cc5c(cc4C(O)[N+](C)(C[C@@H]2O)[C@H]3C1)OCO5.[Cl-] (mixture of isomers)	1
O=c1c2cc3c(cc2c2ccccc2n1CCc1ccccc1)OCO3	0.7
O[C@H]1[C@H]2c3cc4c(cc3CN3CCC(=C[C@@H]1O)[C@H]23)OCO4 [LYCORINE]	2.3
CO[C@@H]1C=C[C@@]23c4cc5c(cc4C(=O)O[C@H]2CN(C)[C@H]3C1)OCO5	> 10
CC(C)CCn1c(=O)c2cc3c(cc2c2ccccc21)OCO3	> 10

Test system: HT-29
Assay: Cytotoxicity against human HT-29 cells after 48 hrs by MTT assay
Type: functional, cell-based
Details: HT-29, 48 h

SMILES	IC50 [µM]
c1ccc2c(c1)ncc1cc3c(cc12)OCO3 [TRISPHAERIDINE]	> 10
CCOC(=O)CCCn1c(=O)c2cc3c(cc2c2ccccc21)OCO3	> 10
CO[C@@H]1C=C[C@@]23c4cc5c(cc4CO[C@]2(O)CN(C)[C@H]3C1)OCO5 [TAZETTINE]	> 10
C/C=C/C=C/C(=O)N1C[C@H](C)NC[C@H]1C [NIGRAGILLIN]	> 10
CCOC(=O)CCn1c(=O)c2cc3c(cc2c2ccccc21)OCO3	> 10
CN1Cc2cc3c(cc2-c2ccccc21)OCO3	> 10
CO[C@H]1C=C[C@@]23c4cc5c(cc4CN(C)[C@@H]2C(=O)N(C)[C@H]3C1)OCO5 (relative stereo)	> 10
Cn1c(=O)c2cc3c(cc2c2ccccc21)OCO3	> 10
CO[C@@H]1C=C[C@@]23c4cc5c(cc4CN(C[C@@H]2O)[C@H]3C1)OCO5 [(+)-HAEMANTHAMINE]	2.1
COc1cc2c(c(OC)c1OC)[C@@H](OC)O[C@@H]1CC=C3CCN(C)[C@H]3[C@H]21	> 10
CO[C@@H]1C=C[C@@]23c4cc5c(cc4C(O)[N+](C)(C[C@@H]2O)[C@H]3C1)OCO5.[Cl-] (mixture of isomers)	1.2
O=c1c2cc3c(cc2c2ccccc2n1CCc1ccccc1)OCO3	2.3
O[C@H]1[C@H]2c3cc4c(cc3CN3CCC(=C[C@@H]1O)[C@H]23)OCO4 [LYCORINE]	3.2
CO[C@@H]1C=C[C@@]23c4cc5c(cc4C(=O)O[C@H]2CN(C)[C@H]3C1)OCO5	> 10
CC(C)CCn1c(=O)c2cc3c(cc2c2ccccc21)OCO3	> 10

Test system: HepG2
Assay: Cytotoxicity against human HepG2 cells after 48 hrs by MTT assay
Type: functional, cell-based
Details: HepG2, 48 h

SMILES	IC50 [µM]
c1ccc2c(c1)ncc1cc3c(cc12)OCO3 [TRISPHAERIDINE]	> 10
CCOC(=O)CCCn1c(=O)c2cc3c(cc2c2ccccc21)OCO3	> 10
CO[C@@H]1C=C[C@@]23c4cc5c(cc4CO[C@]2(O)CN(C)[C@H]3C1)OCO5 [TAZETTINE]	> 10
C/C=C/C=C/C(=O)N1C[C@H](C)NC[C@H]1C [NIGRAGILLIN]	> 10
CCOC(=O)CCn1c(=O)c2cc3c(cc2c2ccccc21)OCO3	> 10
CN1Cc2cc3c(cc2-c2ccccc21)OCO3	> 10
CO[C@H]1C=C[C@@]23c4cc5c(cc4CN(C)[C@@H]2C(=O)N(C)[C@H]3C1)OCO5 (relative stereo)	> 10
Cn1c(=O)c2cc3c(cc2c2ccccc21)OCO3	> 10
CO[C@@H]1C=C[C@@]23c4cc5c(cc4CN(C[C@@H]2O)[C@H]3C1)OCO5 [(+)-HAEMANTHAMINE]	4.8
COc1cc2c(c(OC)c1OC)[C@@H](OC)O[C@@H]1CC=C3CCN(C)[C@H]3[C@H]21	> 10
CO[C@@H]1C=C[C@@]23c4cc5c(cc4C(O)[N+](C)(C[C@@H]2O)[C@H]3C1)OCO5.[Cl-] (mixture of isomers)	1.5
O=c1c2cc3c(cc2c2ccccc2n1CCc1ccccc1)OCO3	1.4
O[C@H]1[C@H]2c3cc4c(cc3CN3CCC(=C[C@@H]1O)[C@H]23)OCO4 [LYCORINE]	3.7
CO[C@@H]1C=C[C@@]23c4cc5c(cc4C(=O)O[C@H]2CN(C)[C@H]3C1)OCO5	> 10
CC(C)CCn1c(=O)c2cc3c(cc2c2ccccc21)OCO3	> 10

Test system: A549
Assay: Selectivity index, ratio of IC50 for human BEAS2B cells to IC50 for human A549 cells
Type: functional
Details: not given

SMILES	Ratio IC50
CO[C@@H]1C=C[C@@]23c4cc5c(cc4C(O)[N+](C)(C[C@@H]2O)[C@H]3C1)OCO5.[Cl-] (mixture of isomers)	3.4
O=c1c2cc3c(cc2c2ccccc2n1CCc1ccccc1)OCO3	0.56

Test system: K562
Assay: Selectivity index, ratio of IC50 for human BEAS2B cells to IC50 for human K562 cells
Type: functional
Details: not given

SMILES	Ratio IC50
CO[C@@H]1C=C[C@@]23c4cc5c(cc4C(O)[N+](C)(C[C@@H]2O)[C@H]3C1)OCO5.[Cl-] (mixture of isomers)	3.7
O=c1c2cc3c(cc2c2ccccc2n1CCc1ccccc1)OCO3	10

Test system: HT-29
Assay: Selectivity index, ratio of IC50 for human BEAS2B cells to IC50 for human HT-29 cells
Type: functional
Details: not given

SMILES	Ratio IC50
CO[C@@H]1C=C[C@@]23c4cc5c(cc4C(O)[N+](C)(C[C@@H]2O)[C@H]3C1)OCO5.[Cl-] (mixture of isomers)	3.1
O=c1c2cc3c(cc2c2ccccc2n1CCc1ccccc1)OCO3	3.2

Test system: A549
Assay: Cytotoxicity against human A549 cells after 48 hrs by MTT assay
Type: functional, cell-based
Details: A549, 48 h

SMILES	IC50 [µM]
c1ccc2c(c1)ncc1cc3c(cc12)OCO3 [TRISPHAERIDINE]	> 10
CCOC(=O)CCCn1c(=O)c2cc3c(cc2c2ccccc21)OCO3	> 10
CO[C@@H]1C=C[C@@]23c4cc5c(cc4CO[C@]2(O)CN(C)[C@H]3C1)OCO5 [TAZETTINE]	> 10
C/C=C/C=C/C(=O)N1C[C@H](C)NC[C@H]1C [NIGRAGILLIN]	> 10
CCOC(=O)CCn1c(=O)c2cc3c(cc2c2ccccc21)OCO3	> 10
CN1Cc2cc3c(cc2-c2ccccc21)OCO3	> 10
CO[C@H]1C=C[C@@]23c4cc5c(cc4CN(C)[C@@H]2C(=O)N(C)[C@H]3C1)OCO5 (relative stereo)	> 10
Cn1c(=O)c2cc3c(cc2c2ccccc21)OCO3	> 10
CO[C@@H]1C=C[C@@]23c4cc5c(cc4CN(C[C@@H]2O)[C@H]3C1)OCO5 [(+)-HAEMANTHAMINE]	2.5
COc1cc2c(c(OC)c1OC)[C@@H](OC)O[C@@H]1CC=C3CCN(C)[C@H]3[C@H]21	> 10
CO[C@@H]1C=C[C@@]23c4cc5c(cc4C(O)[N+](C)(C[C@@H]2O)[C@H]3C1)OCO5.[Cl-] (mixture of isomers)	1.1
O=c1c2cc3c(cc2c2ccccc2n1CCc1ccccc1)OCO3	13
O[C@H]1[C@H]2c3cc4c(cc3CN3CCC(=C[C@@H]1O)[C@H]23)OCO4 [LYCORINE]	1.9
CO[C@@H]1C=C[C@@]23c4cc5c(cc4C(=O)O[C@H]2CN(C)[C@H]3C1)OCO5	> 10
CC(C)CCn1c(=O)c2cc3c(cc2c2ccccc21)OCO3	> 10
